ChEMBL document CHEMBL1148843, “High-throughput screening affords novel and selective trypanothione reductase inhibitors with anti-trypanosomal activity” (Bioorg Med Chem Lett, 2007)
pEC50, pIC50: −log10 of the molar value.

Columns and labels:
[1] = target: T1, Glutathione reductase, mitochondrial (Homo sapiens, UniProt P00390); experiment: Inhibition of human GR
T1 sequence (P00390 whole entry): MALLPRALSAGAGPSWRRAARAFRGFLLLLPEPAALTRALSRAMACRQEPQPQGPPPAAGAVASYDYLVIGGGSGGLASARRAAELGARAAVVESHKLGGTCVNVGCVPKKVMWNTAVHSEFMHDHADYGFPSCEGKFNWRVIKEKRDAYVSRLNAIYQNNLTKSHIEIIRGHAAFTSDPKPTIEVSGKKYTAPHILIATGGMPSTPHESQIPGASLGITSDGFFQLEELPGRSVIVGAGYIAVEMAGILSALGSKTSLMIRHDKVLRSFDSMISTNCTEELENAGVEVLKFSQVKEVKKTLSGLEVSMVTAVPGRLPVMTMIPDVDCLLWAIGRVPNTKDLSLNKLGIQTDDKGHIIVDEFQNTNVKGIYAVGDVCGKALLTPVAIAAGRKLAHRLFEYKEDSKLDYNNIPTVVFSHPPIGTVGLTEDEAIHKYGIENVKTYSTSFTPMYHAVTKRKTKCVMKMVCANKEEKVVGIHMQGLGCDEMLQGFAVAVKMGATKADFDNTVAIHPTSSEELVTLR

[2] = Selectivity for TR over human GR
[3] = target: Trypanothione reductase (Trypanosoma brucei brucei, UniProt P39051); experiment: Inhibition of TR by DTNB-coupled assay
Method in brief: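 Trypanothione reductase in 40 mM potassium HEPES pH 7.4, 1 mM EDTA with 4.22 µM trypanothione disulfide, 70.3 µM DTNB, 2.81 mU/mL TR. Compounds added from DMSO stocks, tested over 1.91 ng/mL to 31.2 µg/mL. NADPH added to start the reaction, 135 µM in the added solution. Plates incubated 60 min at 30°C, absorbance read at 405 nm. IC50 values determined.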

[4] = system: Trypanosoma brucei; experiment: Antiproliferative activity against Trypanosoma brucei; type: functional, organism-based
Method in brief: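 Bloodstream T. b. brucei S427 seeded at 10^3 cells/ml in HMI9 medium, 0.5% DMSO, inhibitor 50 to 0.2 μM serially diluted from 10 mM DMSO stocks. Incubated 72 h, 37 °C, 5% CO2, humidified. Then 45 μM resazurin added, further 4 h, resorufin fluorescence read (ex 528, em 590 nm). Triplicates, three separate occasions; weighted means ± SEM.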

Chain of Trypanothione reductase (P39051 whole entry): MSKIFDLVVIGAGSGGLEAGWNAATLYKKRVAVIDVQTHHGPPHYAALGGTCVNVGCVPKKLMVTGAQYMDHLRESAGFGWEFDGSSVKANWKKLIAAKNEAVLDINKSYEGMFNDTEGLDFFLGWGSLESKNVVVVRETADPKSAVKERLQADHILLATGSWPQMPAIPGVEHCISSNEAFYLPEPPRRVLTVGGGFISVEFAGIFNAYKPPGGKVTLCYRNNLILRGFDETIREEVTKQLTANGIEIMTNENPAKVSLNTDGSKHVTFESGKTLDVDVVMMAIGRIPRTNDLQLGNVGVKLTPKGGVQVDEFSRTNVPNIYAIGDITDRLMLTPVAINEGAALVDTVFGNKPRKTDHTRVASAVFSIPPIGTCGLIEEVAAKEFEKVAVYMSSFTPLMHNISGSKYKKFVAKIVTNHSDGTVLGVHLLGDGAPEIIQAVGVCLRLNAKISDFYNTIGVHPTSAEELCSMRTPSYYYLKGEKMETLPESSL

Row | pIC50 [4] | SMILES | pIC50 [1] | Ratio IC50 [2] | pIC50 [3] | pEC50 [4]
1 | – | CN(C)CCC(=O)c1ccc(Cl)c(Cl)c1 | 4.19 | 20 | 5.48 | 6.00
2 | – | O=C(CCNc1ccccc1)c1cccc([N+](=O)[O-])c1 | 4.24 | 35 | 5.77 | 6.00
3 | – | CC(C)c1cc(CN(C)C)cc(C(C)C)c1O | 4.10 | 6.7 | 4.93 | < 4.30
4 | – | CN(C)CCC(=O)c1cccc([N+](=O)[O-])c1 | 4.69 | 59 | 6.47 | 6.17
5 | – | CCc1ccc(NCCC(=O)c2ccc(Cl)c(Cl)c2)cc1 | < 3.80 | – | 3.97 | 5.78
6 | 8.34 | N=C(N)c1ccc(OCCCCCOc2ccc(C(=N)N)cc2)cc1 [PENTAMIDINE] | – | – | – | –
7 | – | CN(C)CCC(=O)c1ccc(S(C)(=O)=O)cc1 | 4.69 | 7 | 5.54 | 6.26
8 | – | CC(C)(C)c1cc(CNCCO)cc(C(C)(C)C)c1O | 4.60 | 13 | 5.70 | 5.52
9 | – | O=C(CCN1CCOCC1)c1ccc(Cl)cc1 | < 3.67 | – | 3.83 | 6.01
10 | – | O=C(CCNc1cccc(F)c1)c1cccc([N+](=O)[O-])c1 | < 3.76 | – | 5.48 | 6.09
11 | – | CCCCOC(=O)c1ccc(NCCC(=O)c2cccc([N+](=O)[O-])c2)cc1 | < 3.87 | – | 5.62 | 6.02
12 | – | CS(=O)(=O)c1ccc(C(=O)CCN2CCCCC2)cc1 | 3.98 | 13 | 5.11 | 6.02
13 | – | CC(C)(C)c1cc(CN2CCCCCC2)cc(C(C)(C)C)c1O | < 3.81 | – | 4.41 | 5.48
14 | – | Cc1cccc(NCCC(=O)c2cccc([N+](=O)[O-])c2)c1C | 4.06 | 58 | 5.82 | 6.82
